Assay results reported in ChEMBL document CHEMBL1687823, “PA-824 exhibits time-dependent activity in a murine model of tuberculosis” (Antimicrob Agents Chemother, 2011).
Values after ≈ are worked out from the molar mass of the structure shown.

What was measured:
[1] = Tmax in BALB/c mouse up to 1456 mg/kg, po administered as single dose; format: ADME, organism-based; design: route oral; conditions: in vivo
Summary of the method: (§1)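 Uninfected 6-week female BALB/c mice received single oral gavage doses of 3–1,458 mg/kg as a cyclodextrin-micelle suspension. Three mice per time point were bled by cardiac puncture under isoflurane at 0.5–120 h. Serum levels were measured by validated HPLC-UV (standards 0.20–50 µg/ml).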

[2] = system: Mycobacterium tuberculosis; assay: Antitubercular activity against Mycobacterium tuberculosis H37Rv assessed as reduction in CFU count by agar proportion method; format: functional
Summary of the method: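 Agar proportion method on 7H11 agar with 10% OADC containing 2-fold drug dilutions (0.007–2.0 µg/ml). Plates inoculated with serial 100-fold dilutions of log-phase H37Rv broth culture (~10^8 CFU/ml). Drug-free and isoniazid plates as controls. CFU counted after 21 days at 37°C, 5% CO2. MIC is the lowest concentration giving <1% of drug-free CFU.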

[3] = system: Mus musculus; assay: Toxicity in BALB/c mouse assessed as adverse effect up to 1456 mg/kg, po administered as single dose; format: organism-based; design: route oral; conditions: in vivo; summary of the method: as §1
[4] = system: Mycobacterium tuberculosis; assay: Antitubercular activity against Mycobacterium tuberculosis H37Rv infected in BALB/c mouse assessed as reduction in log10 CFU count at 96 mg/kg, po bid; format: functional
Summary of the method: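 Female 6-week BALB/c mice were aerosol-infected with log-phase H37Rv, aiming to implant ~3.5 log10 CFU. Treatment began 14 days later: gavage of cyclodextrin-micelle suspension for 24 consecutive days, total 0–4,608 mg/kg split into 3–48 equal doses, 3 mice per group. Lungs harvested 4 days after last dose and plated on selective OADC-7H11. CFU transformed as log10(x+1).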

[5] = system: Mycobacterium tuberculosis; assay: fT>MIC for >= 1 log reduction in CFU count in Mycobacterium tuberculosis H37Rv in using simulated dose of at 100 mg assessed as time during compound concentration exceeds MIC of 0.03125 ug/ml assuming 5% unbound compound concentration by one compartment human pharmacokinetic model; format: functional
Summary of the method: (§2)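 A one-compartment PK model was fitted to human data to get median parameters. It simulated steady-state total and free concentrations for 100, 200 or 400 mg once daily, assuming 5, 7, 10 or 15% unbound drug. Free T>MIC was computed against MICs of 0.03125–0.25 µg/ml and compared with the mouse-derived T>MIC target for 1-log10 kill.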

[6] = system: Mycobacterium tuberculosis; assay: fT>MIC for >= 1 log reduction in CFU count in Mycobacterium tuberculosis H37Rv in using simulated dose of at 200 mg assessed as time during compound concentration exceeds MIC of 0.03125 ug/ml assuming 5% unbound compound concentration by one compartment human pharmacokinetic model; format: functional; summary of the method: as §2
[7] = system: Mycobacterium tuberculosis; assay: fT>MIC for >= 1 log reduction in CFU count in Mycobacterium tuberculosis H37Rv in using simulated dose of at 400 mg assessed as time during compound concentration exceeds MIC of 0.03125 ug/ml assuming 10% unbound compound concentration by one compartment human pharmacokinetic model; format: functional; summary of the method: as §2
[8] = system: Mycobacterium tuberculosis; assay: fT>MIC for >= 1 log reduction in CFU count in Mycobacterium tuberculosis H37Rv in using simulated dose of at 400 mg assessed as time during compound concentration exceeds MIC of 0.03125 ug/ml assuming 15% unbound compound concentration by one compartment human pharmacokinetic model; format: functional; summary of the method: as §2
[9] = system: Mycobacterium tuberculosis; assay: fT>MIC for >= 1 log reduction in CFU count in Mycobacterium tuberculosis H37Rv in using simulated dose of at 200 mg assessed as time during compound concentration exceeds MIC of 0.06250 ug/ml assuming 5% unbound compound concentration by one compartment human pharmacokinetic model; format: functional; summary of the method: as §2
[10] = system: Mycobacterium tuberculosis; assay: fT>MIC for >= 1 log reduction in CFU count in Mycobacterium tuberculosis H37Rv in using simulated dose of at 400 mg assessed as time during compound concentration exceeds MIC of 0.06250 ug/ml assuming 7% unbound compound concentration by one compartment human pharmacokinetic model; format: functional
Summary of the method: (§3)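 Human steady-state simulation: one-compartment PK model fitted to patient data, chosen by AIC. Median PK parameters used to simulate total and free concentrations, assuming 5, 7, 10 or 15% unbound, for 100, 200 and 400 mg once daily. Free levels compared with MICs of 0.03125 to 0.25 µg/ml to give %T>MIC; T>MIC is the cumulative percentage of the dosing interval above MIC.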

[11] = system: Mycobacterium tuberculosis; assay: fT>MIC for >= 1 log reduction in CFU count in Mycobacterium tuberculosis H37Rv in using simulated dose of at 100 mg assessed as time during compound concentration exceeds MIC of 0.06250 ug/ml assuming 10% unbound compound concentration by one compartment human pharmacokinetic model; format: functional; summary of the method: as §2
[12] = system: Mycobacterium tuberculosis; assay: fT>MIC for >= 1 log reduction in CFU count in Mycobacterium tuberculosis H37Rv in using simulated dose of at 200 mg assessed as time during compound concentration exceeds MIC of 0.12500 ug/ml assuming 5% unbound compound concentration by one compartment human pharmacokinetic model; format: functional; summary of the method: as §2
[13] = system: Mycobacterium tuberculosis; assay: fT>MIC for >= 1 log reduction in CFU count in Mycobacterium tuberculosis H37Rv in using simulated dose of at 100 mg assessed as time during compound concentration exceeds MIC of 0.12500 ug/ml assuming 10% unbound compound concentration by one compartment human pharmacokinetic model; format: functional; summary of the method: as §2
[14] = system: Mycobacterium tuberculosis; assay: fT>MIC for >= 1 log reduction in CFU count in Mycobacterium tuberculosis H37Rv in using simulated dose of at 400 mg assessed as time during compound concentration exceeds MIC of 0.12500 ug/ml assuming 10% unbound compound concentration by one compartment human pharmacokinetic model; format: functional; summary of the method: as §3
[15] = system: Mycobacterium tuberculosis; assay: fT>MIC for >= 1 log reduction in CFU count in Mycobacterium tuberculosis H37Rv in using simulated dose of at 400 mg assessed as time during compound concentration exceeds MIC of 0.25000 ug/ml assuming 5% unbound compound concentration by one compartment human pharmacokinetic model; format: functional; summary of the method: as §3
[16] = system: Mycobacterium tuberculosis; assay: fT>MIC for >= 1 log reduction in CFU count in Mycobacterium tuberculosis H37Rv in using simulated dose of at 400 mg assessed as time during compound concentration exceeds MIC of 0.25000 ug/ml assuming 7% unbound compound concentration by one compartment human pharmacokinetic model; format: functional; summary of the method: as §3
[17] = system: Mycobacterium tuberculosis; assay: fT>MIC for >= 1 log reduction in CFU count in Mycobacterium tuberculosis H37Rv in using simulated dose of at 100 mg assessed as time during compound concentration exceeds MIC of 0.25000 ug/ml assuming 10% unbound compound concentration by one compartment human pharmacokinetic model; format: functional; summary of the method: as §2
[18] = system: Mycobacterium tuberculosis; assay: fT>MIC for >= 1 log reduction in CFU count in Mycobacterium tuberculosis H37Rv in using simulated dose of at 400 mg assessed as time during compound concentration exceeds MIC of 0.25000 ug/ml assuming 15% unbound compound concentration by one compartment human pharmacokinetic model; format: functional; summary of the method: as §3
[19] = system: Mycobacterium tuberculosis; assay: Antimicrobial activity against Mycobacterium tuberculosis H37Rv infected in single po dosed BALB/c mouse assessed as reduction in lung CFU count; format: functional
[20] = AUC (0 to t) in mouse at 100 or 50 mg/kg, po administered as single dose; format: ADME, organism-based; design: dose 50 mg/kg, route oral; conditions: plasma

O=[N+]([O-])c1cn2c(n1)OC[C@@H](OCc1ccc(OC(F)(F)F)cc1)C2 [PRETOMANID]
Tmax [1]: 4 h | MIC [2]: 0.06 µg/mL (≈ 0.167 µM) | Activity [3]: Non-toxic | log10cfu [4]: 2.4 | fT>MIC [5]: 46% | fT>MIC [6]: 100% | fT>MIC [7]: 100% | fT>MIC [8]: 100% | fT>MIC [9]: 46% | fT>MIC [10]: 100% | fT>MIC [11]: 46% | fT>MIC [12]: 0% | fT>MIC [13]: 0% | fT>MIC [14]: 100% | fT>MIC [15]: 0% | fT>MIC [16]: 4% | fT>MIC [17]: 0% | fT>MIC [18]: 67% | MBC [19]: 100 mg/kg | AUC(0-t) [20]: 70400 ng·h/mL
